# Screening data (PubChem)
# Hits are enriched below; roughly 2.9% of the tested compounds scored in any of these assays.
# SIRT5 block: sirtuin-5 (human) deacylase inhibition | Q9NXA8 | Purified SirT5, succinyl-peptide AMC, trypsin-coupled fluorescence | inhibition, % at 15 µM | 330,000 compounds, 1.1% hits; in the data active means inhibition above about 15%; inconclusive means no clear call, values can overlap the other calls
# E-selectin induc: induces E-selectin expression in human endothelial cells; HUVEC E-selectin immunofluorescence imaging; normalized: neutral wells 0, TNF-alpha wells 100; 260,000 compounds, 0.37% hits; AID 686992; activation, % at 7.58 µM; P16581;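 active means mean E-selectin-positive cell signal at least 10% of the positive control, reached in at least 60% of replicates, without over 20% cell loss; inconclusive means no rule given, readout overlaps actives, possibly toxicity-flagged; inactive means the rest, including those meeting only one limit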
# Target sequence (P16581 whole entry, looked up): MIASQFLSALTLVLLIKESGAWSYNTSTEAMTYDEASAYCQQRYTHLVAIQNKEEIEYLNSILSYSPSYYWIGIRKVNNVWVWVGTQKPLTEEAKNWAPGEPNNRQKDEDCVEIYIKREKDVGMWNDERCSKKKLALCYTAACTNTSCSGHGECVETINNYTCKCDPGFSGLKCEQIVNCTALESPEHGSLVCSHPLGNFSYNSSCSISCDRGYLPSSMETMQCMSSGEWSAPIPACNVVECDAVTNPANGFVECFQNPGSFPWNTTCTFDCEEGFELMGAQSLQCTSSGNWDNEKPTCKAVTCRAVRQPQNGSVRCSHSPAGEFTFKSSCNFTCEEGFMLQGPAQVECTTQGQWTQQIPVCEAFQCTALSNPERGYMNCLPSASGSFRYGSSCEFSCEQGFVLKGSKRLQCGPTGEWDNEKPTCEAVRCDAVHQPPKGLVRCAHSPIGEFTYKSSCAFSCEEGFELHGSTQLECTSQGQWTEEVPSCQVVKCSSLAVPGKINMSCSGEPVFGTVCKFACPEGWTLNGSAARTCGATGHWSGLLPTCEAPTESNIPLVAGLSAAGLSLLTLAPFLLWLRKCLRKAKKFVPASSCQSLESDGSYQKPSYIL
#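 Read-out: % PE-positive cells | Test system: HUVEC | Doses: One compound dose added by pin transfer | Buffer or medium: EGM-2 over gelatin coat | Signal: Immunofluorescence imaging | Benchmarks: TNF-alpha, DMSO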
# DENV2 CPE: DENV2-induced cell death inhibition | CPE inhibition, % at 9.99 µM | 350,000 compounds, 1.7% hits | DENV2-infected cells, cytopathic effect rescue, plate reader | AID 651640; in the data active means CPE inhibition above about 20%, passing the limit was not always enough; inconclusive means no clear call, values can overlap the other calls; tested in BHK-21 cells
# A number is an active result; 0 = inactive; ? = inconclusive; - = no result shown; ! = not active in a repeat.
SMILES,SIRT5 block,E-selectin induc,DENV2 CPE
C[C@H]1CN([C@@H](C)CO)C(=O)c2cc(C#CC3CC3)cnc2O[C@H]1CN(C)C(=O)Cc1ccccn1,0,0,0
O=C1NCCN1CCNS(=O)(=O)c1cc(C(F)(F)F)cc(C(F)(F)F)c1,0,0,0
CCOc1cc2c3c(c1)C(C)=CC(C)(C)N3C(=O)C2=O,0,0,0
COc1cccc(-c2ccc([C@@H]3[C@@H](CO)N4CCCCN(C(=O)c5ccc(F)cc5)C[C@@H]34)cc2)c1,0,0,0
CC(=O)c1c(C)nc(-c2ccc(OCC(=O)Nc3ccccc3)cc2)n1O,0,0,0
COc1ccc(CNC(=O)N2CCc3nc(Nc4cc(OC)c(OC)c(OC)c4)ncc3C2)cc1,0,0,0
C[C@@H]1CN([C@@H](C)CO)C(=O)c2ccccc2-c2ccccc2CO[C@H]1CN(C)C(=O)Cc1ccccc1,0,0,0
C[C@@H]1CN([C@H](C)CO)C(=O)c2cccc(NC(=O)c3cnccn3)c2O[C@H]1CN(C)S(=O)(=O)c1ccc(Cl)cc1,-,0,-
CC(C)NC(=O)Nc1ccc2c(c1)C(=O)N(C)[C@@H]1CC[C@@H](CC(=O)Nc3ccccc3)O[C@@H]1CO2,0,0,0
O=S(=O)(c1cccs1)N1CCN(c2ccnc3cc(Cl)ccc23)CC1,0,0,64
C[C@@H]1CN([C@H](C)CO)C(=O)Cc2cc(NS(=O)(=O)c3cn(C)cn3)ccc2O[C@H]1CN(C)C(=O)Nc1ccc2c(c1)OCO2,0,0,0
Cc1ccc(S(=O)(=O)Nc2ccc3c(c2)CC(=O)N([C@@H](C)CO)C[C@H](C)[C@@H](CN(C)Cc2ccc(Oc4ccccc4)cc2)O3)cc1,0,0,0
CCc1ccc(NS(=O)(=O)c2c(C)noc2C)cc1,0,-,0
C[C@H](CO)N1C[C@H](C)[C@H](CN(C)CC2CC2)Oc2ccc(NC(=O)Cn3cnnn3)cc2C1=O,0,0,0
C[C@@H]1CN([C@H](C)CO)C(=O)c2cc(NS(=O)(=O)c3cn(C)cn3)ccc2O[C@H]1CN(C)C(=O)Nc1ccc(F)cc1,-,0,-
N=c1n(CCO)c2ccccc2n1CCOc1ccc(Cl)cc1Cl,0,0,0
CC(=O)n1nc(-c2ccccc2)cc1-c1ccccc1,0,-,0
O=C(Nc1ccc(Cl)c(Cl)c1)N[C@@H]1CC[C@H](CCn2cc(C3CC3)nn2)O[C@H]1CO,27,0,0
Cc1cccc(C2=NN(c3ccccc3)[C@H](CO)[C@H]2c2ccc(Cl)cc2)c1,0,0,0
CC(C)n1cnnc1SCC(=O)Nc1cccnc1Cl,0,-,68.4
O=C(Nc1ccc(Nc2ccccc2)cc1)c1ccc(Br)cc1,0,0,0
C[C@@H]1CN([C@@H](C)CO)S(=O)(=O)c2ccc(/C=C/c3ccccc3)cc2O[C@H]1CN(C)C(=O)c1ccncc1,0,0,41
CO[C@H](CN(C)Cc1cc(F)ccc1F)[C@H](C)CN(C(=O)Nc1ccc(F)cc1)[C@@H](C)CO,0,0,0
COc1ccc(CN(C)C[C@H]2Oc3ccc(NS(=O)(=O)c4ccccc4)cc3CC(=O)N([C@H](C)CO)C[C@H]2C)cc1,0,0,0
CCNC(=O)C[C@@H]1CC[C@H]2[C@@H](COc3ccc(NC(=O)Nc4ccc(F)cc4)cc3C(=O)N2C)O1,0,84,0
SMILES,SIRT5 block,E-selectin induc,DENV2 CPE
Cc1nn(-c2ccc(C(=O)OC(C)C)cc2)c(C)c1[N+](=O)[O-],0,0,0
COc1ccc(-c2cc(C)no2)cc1S(=O)(=O)N1CCN(c2ccc([N+](=O)[O-])cc2)CC1,0,-,0
COc1cc(C)ccc1OCc1cc(C(=O)NCCN2CCCC(O)C2)no1 (centres undefined),0,0,62
C[C@H]1CN([C@@H](C)CO)C(=O)c2cc(NS(=O)(=O)c3ccc(Cl)cc3)ccc2O[C@H]1CN(C)Cc1ccc2c(c1)OCO2,0,0,0
Cc1cc(C)n2c(SCC(=O)NCc3ccc4c(c3)OCO4)nnc2n1,0,0,0
CCCNC(=O)Nc1ccc(C)cc1C,0,0,0
C[C@@H]1CN([C@H](C)CO)C(=O)c2cc(NS(=O)(=O)c3cn(C)cn3)ccc2O[C@@H](C)CCCCO[C@H]1CN(C)C(=O)Nc1ccc2c(c1)OCO2,-,0,0
COc1ccc(S(=O)(=O)Nc2ccc3c(c2)CC(=O)N([C@@H](C)CO)C[C@@H](C)[C@@H](CN(C)Cc2ccc(Oc4ccccc4)cc2)O3)cc1,0,0,0
Cc1ccc(C(C)C)c(OCc2nc(-c3nonc3N)no2)c1,-,0,0
C[C@H]1CN([C@@H](C)CO)S(=O)(=O)c2ccc(-c3cccc(F)c3)cc2O[C@@H]1CN(C)S(=O)(=O)c1ccccc1,16,0,0
Cc1cccc(S(=O)(=O)NC(=O)C2(C)CCN2C(=O)CCc2ccccc2)c1 (centres undefined),0,0,0
CC1CCN(C(=O)CN2C(=O)c3cccc4cccc(c34)C2=O)CC1,0,0,0
CO[C@H]1CN(C)C(=O)c2ccc(NC(=O)c3ccc4c(c3)OCO4)cc2OC[C@H](C)N(CCC(F)(F)F)C[C@@H]1C,0,0,0
CN(C)CC(=O)N[C@@H]1CC[C@@H](CCn2cc(C3CCCCC3)nn2)O[C@H]1CO,0,0,24
Nc1ccc2c(c1)C(=O)c1cc([N+](=O)[O-])ccc1-2,0,0,0
COc1ccc(S(=O)(=O)Nc2ccc3c(c2)C(=O)N([C@@H](C)CO)C[C@H](C)[C@H](CN(C)Cc2ccc(Oc4ccccc4)cc2)O3)cc1,38,0,?
O=C1NC(c2ccccc2)=CC(c2ccccc2O)N1 (centres undefined),-,0,145.1
CCCC(=O)Nc1ccc2c(c1)C(=O)N(C)[C@H]1CC[C@H](CC(=O)NCCCN(C)C)O[C@H]1CO2,0,0,49
O=C(C[C@@H]1CC[C@@H](NC(=O)c2ccccc2)[C@H](CO)O1)NCCc1ccncc1,0,0,0
O=C(c1ccccc1)N1CC(=O)N2[C@H](CO)[C@H](c3ccc(C#CCC4CCCC4)cc3)[C@@H]2C1,0,0,20.9
O=C(NCC(c1ccco1)N1CCOCC1)c1c(F)cccc1F (centres undefined),17,-,0
O=C(N1CCOCC1)C1(S(=O)(=O)c2ccccc2)CC=CC1,-,0,0
Cc1ccccc1NC(=O)COc1ccc(Br)cc1CNCCCO,0,0,0
O=c1c2cc(Br)ccc2[nH]c(=S)n1Cc1ccccn1,-,-,31
COc1ccc(C(=O)N2CC(c3ccccc3)CC2=O)cc1 (centres undefined),-,83,0
SMILES,SIRT5 block,E-selectin induc,DENV2 CPE
C[C@H](CO)N1C[C@H](C)[C@@H](CN(C)S(=O)(=O)c2cn(C)cn2)Oc2ccc(N(C)C)cc2C1=O,0,33,0
S=C1NC2(CCCCC2)Cc2ccccc21,-,0,-
COc1ccc(NC(=O)N(C)C[C@H]2Oc3ccc(NC(=O)NC4CCCCC4)cc3C(=O)N([C@@H](C)CO)C[C@@H]2C)cc1,0,0,46
Cc1noc(C)c1NC(=O)Nc1ccc2c(c1)C(=O)N([C@H](C)CO)C[C@H](C)[C@H](CN(C)S(C)(=O)=O)OCCCC[C@H](C)O2,0,0,0
CC1CCc2c(sc(NC(=O)COC(=O)c3ccc(NC(=O)CC#N)cc3)c2C#N)C1 (centres undefined),0,0,0
CCOc1ccc(C(=O)NCC(=O)OCCN2C(=O)c3ccccc3C2=O)cc1OCC,0,0,0
COc1cc2c(cc1OC)CN(C(=O)CCOc1ccccc1C)CC2,0,-,44
